According to ChEMBL document CHEMBL1287798, “3,5-disubstituted pyranone analogues of highly antifungally active furanones: conversion of biological effect from antifungal to cytostatic” (Bioorg Med Chem Lett, 2010):
Activity calls are given as the source filed them. No cut-off for these calls is given here.

Key:
Clavispora lusitaniae = assay: Antifungal activity against Clavispora lusitaniae 2446/I by microdilution method
Lichtheimia corymbifera = assay: Antifungal activity against Absidia corymbifera 272 by microdilution method; format: functional
Nannizzia gypsea = assay: Antifungal activity against Microsporum gypseum by microdilution method; format: functional
Nakaseomyces glabratus = assay: Antifungal activity against Candida glabrata 20/I by microdilution method; format: functional
Pichia kudriavzevii [1] = assay: Antifungal activity against Candida krusei E28 by microdilution method; format: functional
Trichosporon beigelii = assay: Antifungal activity against Trichosporon beigelii 1188 by microdilution method; format: functional
[2] = system: Trichophyton mentagrophytes; assay: Antifungal activity against Trichophyton mentagrophytes 445 by microdilution method; format: functional
Candida tropicalis = assay: Antifungal activity against Candida tropicalis 156 by microdilution method; format: functional
Candida albicans [3] = assay: Antifungal activity against Candida albicans ATCC 44859 by microdilution method; format: functional
Candida parapsilosis = assay: Antifungal activity against Candida parapsilosis ATCC 22019 by microdilution method; format: functional; conditions: Lodderomyces parapsilosis
Candida albicans [4] = assay: Antifungal activity against Candida albicans ATCC 90028 by microdilution method; format: functional
Aspergillus fumigatus = assay: Antifungal activity against Aspergillus fumigatus 231 by microdilution method; format: functional
Pichia kudriavzevii [5] = assay: Antifungal activity against Candida krusei ATCC 6258 by microdilution method; format: functional
CCRF-CEM = assay: Growth inhibition of human CCRF-CEM cells at 10 umol/L; format: functional, cell-based
Outline: (§1)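 Single-concentration cytostatic screen at 10 µmol L⁻¹ on mouse lymphocytic leukemia L1210 (ATCC CCL 219), human acute lymphoblastic leukemia CCRF-CEM T lymphoblastoid cells (ATCC CCL 119), human promyelocytic leukemia HL-60 (ATCC CCL 240) and human cervix carcinoma HeLa S3 (ATCC CCL 2.2).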

HL-60 = assay: Growth inhibition of human HL60 cells at 10 umol/L; format: functional, cell-based
Outline: as §1

HeLa S3 = assay: Growth inhibition of human HeLaS3 cells at 10 umol/L; format: functional, cell-based
Outline: as §1

L1210 [6] = assay: Growth inhibition of mouse L1210 cells at 10 umol/L; format: functional, cell-based
Outline: as §1

L1210 [7] = assay: Growth inhibition of mouse L1210 cells; format: functional, cell-based
HT-29 = assay: Growth inhibition of human HT-29 cells; format: functional, cell-based

Structure (SMILES) | MIC (Clavispora lusitaniae) [µM] | MIC (Lichtheimia corymbifera) [µM] | MIC (Nannizzia gypsea) [µM] | MIC (Nakaseomyces glabratus) [µM] | MIC (Pichia kudriavzevii [1]) [µM] | MIC (Trichosporon beigelii) [µM] | MIC [2] [µM] | MIC (Candida tropicalis) [µM] | MIC (Candida albicans [3]) [µM] | MIC (Candida parapsilosis) [µM] | MIC (Candida albicans [4]) [µM] | MIC (Aspergillus fumigatus) [µM] | MIC (Pichia kudriavzevii [5]) [µM] | inhibition (CCRF-CEM) | inhibition (HL-60) | inhibition (HeLa S3) | inhibition (L1210 [6]) | IC50 (L1210 [7]) [µM] | IC50 (HT-29) [µM]
CC(=O)OCC1C=C(c2ccccc2)C(=O)OC1 (stereo unspecified) | ≥ 62.5 | ≥ 62.5 | ≥ 62.5 | ≥ 62.5 | ≥ 62.5 | ≥ 62.5 | ≥ 62.5 | ≥ 62.5 | ≥ 62.5 | ≥ 62.5 | ≥ 62.5 | ≥ 62.5 | ≥ 62.5 |  |  |  |  |  | 
O=C1OCC(CO)C=C1c1ccc(Cl)c(Cl)c1 (stereo unspecified) |  |  |  |  |  |  |  |  |  |  |  |  |  | inactive | inactive | inactive | inactive |  | 
COc1ccc(C2=CC(COC(=O)c3ccccc3)COC2=O)cc1 (stereo unspecified) | ≥ 62.5 | ≥ 62.5 | ≥ 62.5 | ≥ 62.5 | ≥ 62.5 | ≥ 62.5 | ≥ 62.5 | ≥ 62.5 | ≥ 62.5 | ≥ 62.5 | ≥ 62.5 | ≥ 62.5 | ≥ 62.5 |  |  |  |  |  | 
COc1ccc(C2=CC(COC(C)=O)COC2=O)cc1 (stereo unspecified) | ≥ 62.5 | ≥ 62.5 | ≥ 62.5 | ≥ 62.5 | ≥ 62.5 | ≥ 62.5 | ≥ 62.5 | ≥ 62.5 | ≥ 62.5 | ≥ 62.5 | ≥ 62.5 | ≥ 62.5 | ≥ 62.5 |  |  |  |  |  | 
CC(=O)OCC1C=C(c2cccc(Cl)c2)C(=O)OC1 (stereo unspecified) | ≥ 62.5 | ≥ 62.5 | ≥ 62.5 | ≥ 62.5 | ≥ 62.5 | ≥ 62.5 | ≥ 62.5 | ≥ 62.5 | ≥ 62.5 | ≥ 62.5 | ≥ 62.5 | ≥ 62.5 | ≥ 62.5 |  |  |  |  |  | 
CC(C)(C)C(=O)OCC1C=C(c2ccccc2)C(=O)OC1 (stereo unspecified) | ≥ 62.5 | ≥ 62.5 | ≥ 62.5 | ≥ 62.5 | ≥ 62.5 | ≥ 62.5 | ≥ 62.5 | ≥ 62.5 | ≥ 62.5 | ≥ 62.5 | ≥ 62.5 | ≥ 62.5 | ≥ 62.5 |  |  |  |  |  | 
COc1ccc(C2=CC(COC(=O)C(C)(C)C)COC2=O)cc1 (stereo unspecified) | ≥ 62.5 | ≥ 62.5 | ≥ 62.5 | ≥ 62.5 | ≥ 62.5 | ≥ 62.5 | ≥ 62.5 | ≥ 62.5 | ≥ 62.5 | ≥ 62.5 | ≥ 62.5 | ≥ 62.5 | ≥ 62.5 |  |  |  |  |  | 
O=C1OCC(COC(=O)c2ccccc2)C=C1c1cccc(Cl)c1 (stereo unspecified) | ≥ 62.5 | ≥ 62.5 | ≥ 62.5 | ≥ 62.5 | ≥ 62.5 | ≥ 62.5 | ≥ 62.5 | ≥ 62.5 | ≥ 62.5 | ≥ 62.5 | ≥ 62.5 | ≥ 62.5 | ≥ 62.5 |  |  |  |  |  | 
CC(=O)OCC1C=C(c2ccc(Cl)c(Cl)c2)C(=O)OC1 (stereo unspecified) | ≥ 62.5 | ≥ 62.5 | ≥ 62.5 | ≥ 62.5 | ≥ 62.5 | ≥ 62.5 | ≥ 62.5 | ≥ 62.5 | ≥ 62.5 | ≥ 62.5 | ≥ 62.5 | ≥ 62.5 | ≥ 62.5 |  |  |  |  | 7.3 | 2.45
CC(=O)OCC1C=C(c2ccc(Br)cc2)C(=O)OC1 (stereo unspecified) | ≥ 62.5 | ≥ 62.5 | ≥ 62.5 | ≥ 62.5 | ≥ 62.5 | ≥ 62.5 | ≥ 62.5 | ≥ 62.5 | ≥ 62.5 | ≥ 62.5 | ≥ 62.5 | ≥ 62.5 | ≥ 62.5 |  |  |  |  |  | 
CC(C)(C)C(=O)OCC1C=C(c2ccc(Cl)c(Cl)c2)C(=O)OC1 (stereo unspecified) | ≥ 62.5 | ≥ 62.5 | ≥ 62.5 | ≥ 62.5 | ≥ 62.5 | ≥ 62.5 | ≥ 62.5 | ≥ 62.5 | ≥ 62.5 | ≥ 62.5 | ≥ 62.5 | ≥ 62.5 | ≥ 62.5 |  |  |  |  |  | 
O=C1OCC(COC(=O)c2ccccc2)C=C1c1ccc(Cl)c(Cl)c1 (stereo unspecified) | ≥ 62.5 | ≥ 62.5 | ≥ 62.5 | ≥ 62.5 | ≥ 62.5 | ≥ 62.5 | ≥ 62.5 | ≥ 62.5 | ≥ 62.5 | ≥ 62.5 | ≥ 62.5 | ≥ 62.5 | ≥ 62.5 |  |  |  |  | 5.9 | 
CC(C)(C)C(=O)OCC1C=C(c2ccc(Br)cc2)C(=O)OC1 (stereo unspecified) | ≥ 62.5 | ≥ 62.5 | ≥ 62.5 | ≥ 62.5 | ≥ 62.5 | ≥ 62.5 | ≥ 62.5 | ≥ 62.5 | ≥ 62.5 | ≥ 62.5 | ≥ 62.5 | ≥ 62.5 | ≥ 62.5 |  |  |  |  |  | 
CC(C)(C)C(=O)OCC1C=C(c2ccc(Cl)cc2)C(=O)OC1 (stereo unspecified) | ≥ 62.5 | ≥ 62.5 | ≥ 62.5 | ≥ 62.5 | ≥ 62.5 | ≥ 62.5 | ≥ 62.5 | ≥ 62.5 | ≥ 62.5 | ≥ 62.5 | ≥ 62.5 | ≥ 62.5 | ≥ 62.5 |  |  |  |  |  | 
O=C1OCC(COC(=O)c2ccccc2)C=C1c1ccccc1 (stereo unspecified) | ≥ 62.5 | ≥ 62.5 | ≥ 62.5 | ≥ 62.5 | ≥ 62.5 | ≥ 62.5 | ≥ 62.5 | ≥ 62.5 | ≥ 62.5 | ≥ 62.5 | ≥ 62.5 | ≥ 62.5 | ≥ 62.5 |  |  |  |  |  | 
CC(=O)OCC1C=C(c2ccc(Cl)cc2)C(=O)OC1 (stereo unspecified) | ≥ 62.5 | ≥ 62.5 | ≥ 62.5 | ≥ 62.5 | ≥ 62.5 | ≥ 62.5 | ≥ 62.5 | ≥ 62.5 | ≥ 62.5 | ≥ 62.5 | ≥ 62.5 | ≥ 62.5 | ≥ 62.5 |  |  |  |  |  | 
O=C1OCC(COC(=O)c2ccccc2)C=C1c1ccc(Cl)cc1 (stereo unspecified) | ≥ 62.5 | ≥ 62.5 | ≥ 62.5 | ≥ 62.5 | ≥ 62.5 | ≥ 62.5 | ≥ 62.5 | ≥ 62.5 | ≥ 62.5 | ≥ 62.5 | ≥ 62.5 | ≥ 62.5 | ≥ 62.5 |  | inactive |  | inactive |  | 2.93
CC(C)(C)C(=O)OCC1C=C(c2cccc(Cl)c2)C(=O)OC1 (stereo unspecified) | ≥ 62.5 | ≥ 62.5 | ≥ 62.5 | ≥ 62.5 | ≥ 62.5 | ≥ 62.5 | ≥ 62.5 | ≥ 62.5 | ≥ 62.5 | ≥ 62.5 | ≥ 62.5 | ≥ 62.5 | ≥ 62.5 |  |  |  |  |  | 
